In publication PMC12089494 (Nature Communications, 2025):
Values after ≈ are worked out from the molar mass of the structure shown. Where two headings read alike, the source gives them in different places.

How the values were obtained:
[1] = Single-pass intestinal perfusion; assay type: in vivo, Wistar rats
In short: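 Male Wistar germ-free and age-matched SPF rats (6-week-old, 250–300 g), n = 6 per group. Fasted 12 h with free water, anaesthetised with intramuscular ketamine-xylazine (80 mg/kg and 20 mg/kg), kept on a heated surface at 37 ± 1 °C. Intestine perfused single-pass in situ for 2 h, sampled at 15-min intervals, and Peff determined. Perfused and unperfused segments were collected for microbiological detection.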

[2] = SPIP in GF rats mono-colonized with BTWT/BFWT or BTΔSPT/BFΔSPT; assay type: in vivo, Wistar rats; conditions: for Peff plateau: SPIP 30 mg/L NAC
In short: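 Germ-free Wistar rats (6-week-old) fed a fat-free diet (0% kcal fat, 76% carbohydrate, 24% protein) containing only PAA for 12 weeks. Wild-type or SPT-deleted Bacteroides strains, grown anaerobically at 37 °C in BHI with […] cysteine and resuspended in oxygen-free PBS, then given with the diet (10⁸ CFU/μL of PBS per rat, three times weekly) for 8 weeks. In situ single-pass perfusion and Peff determination followed.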

[3] = cited from earlier work
[4] = cited from earlier work; remark: listed apart in the source

- Peff plateau ([1]; GF rats, SPIP): 1.446 × 10^–4 cm/s
- Peff increase in GF rats than SPF controls ([1]; GF vs SPF rats): two-fold increase
- Peff plateau ([2]; GF^BFΔSPT rats): 1.417 × 10^–4 cm/s
- Peff increase than GF^BTWT and GF^BFWT littermates ([2]; GF^BTΔSPT and GF^BFΔSPT rats vs wild-type colonized): approximately with the two-fold increase
- Peff plateau ([2]; GF^BTΔSPT rats): 1.216 × 10^–4 cm/s
SMILES: CC(=O)N[C@@H](CS)C(=O)O [NAC, N-Acetylcysteine]
- aqueous solubility [3]: 163.9 mg/mL (≈ 1000 mM)
- aqueous solubility ([3]; pH 7.4): 163.9 mg/mL (≈ 1000 mM)
- within-study coefficients of variability (CVs) ([4]; different populations): 35-45%
- tmax ([4]; oral dose of NAC 400 mg, reduced form): 30 min
- Bio-availability, reduced form ([4]; oral dose of NAC 400 mg): 4.0%
- Bio-availability, total drug ([4]; oral dose of NAC 400 mg): 9.1%
- Cmax of the reduced form ([4]; oral dose of NAC 400 mg): 3470 ng/mL
